Measurements: ChEMBL document CHEMBL1125740, “Heterocyclic quinones. 17. A new in vivo active antineoplastic drug: 6,7-bis(1-aziridinyl)-4-[[3-(N,N-dimethylamino)propyl]amino]-5,8- quinazolinedione” (J Med Chem, 1991)
Values joined by “and” are separate entries in the source; they are usually repeats but may differ in a detail not shown here. Equal values may be shown once.

Columns and labels:
[1] = test system: L1210; assay: Compound was evaluated in vivo for antitumor activity after intraperitoneal administration against L1210(935) for total dose at an optimal dose of 1 mg/kg/injection at 1 day schedule.; format: functional, Mus musculus
Method in brief: (§1)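 L1210 leukemia, maintained in DBA/2 mice, was given ip as 10⁵ cells on day 0 to F1 hybrid or strain-of-origin mice over 18 g, in groups of 8. Dosing was ip from day 1, and mortality was checked daily. Median day of death counts dying mice only. %ILS = 100×(treated − control median day of death)/control median. Tumor-free survivors were counted on day 60. Weight change is g/mouse at nadir.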

[2] = Compound was evaluated in vivo for antitumor activity against Lewis Lung cercinoma after injecting the compound intravenously for percent T/C (value in parentheses indicates the day of evaluation); format: functional, Mus musculus
[3] = test system: L1210; assay: Compound was evaluated in vivo for antitumor activity after intraperitoneal administration against L1210(935) for median day of death at an optimal dose of 0.1 mg/kg/injection at 1-4 day schedule.; format: functional, Mus musculus; method in brief: as §1
[4] = test system: P388; assay: Compound was evaluated in vivo for antitumor activity after intraperitoneal administration against P388 (1313) for % increase in life span at an optimal dose of 0.25 mg/kg/injection; format: functional; conditions: Mus musculus, P388, ip
[5] = test system: B16; assay: Compound was evaluated in vivo for antitumor activity against B16 melanoma after injecting the compound intravenously for change in body weight.; format: functional, Mus musculus
Method in brief: (§2)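 30-60 mg tumor fragments implanted sc by trocar on day 0 into C57Bl/6-derived hosts (B16) or C3H/He-derived hosts (16/C). Drug given iv on days 6, 9 and 13 (B16) or 6, 9 and 12 (16/C), 10 mice per group. Tumors measured by caliper. T/C % taken from median tumor burden of treated vs control groups on day 15 (B16) or day 14 (16/C). Body weight change per mouse recorded at nadir.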

[6] = test system: P388; assay: Compound was evaluated in vivo for antitumor activity after intraperitoneal administration against P388/L-PAM(14) for median day of death at an optimal dose of 0.125 mg/kg/injection at 1,4,7,11 day schedule.; format: functional, Mus musculus
[7] = Compound was evaluated in vivo for antitumor activity against Glasgow osteogenic sarcoma after injecting the compound intravenously for total dose.; format: functional, Mus musculus
Method in brief: (§3)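 Glasgow osteogenic sarcoma in C57Bl/6-derived hosts: 30-60 mg fragments implanted sc by trocar on day 0. Drug given iv on days 3, 6 and 9, 7 mice per group. Tumors measured by caliper. Median tumor burden recorded on day 10. Body weight change per mouse recorded at nadir. Toxicity-related deaths counted.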

[8] = test system: L1210; assay: Compound was evaluated in vivo for antitumor activity after intraperitoneal administration against L1210(935) for mortality range at an optimal dose of 0.4 mg/kg/injection at 1-4 day schedule.; format: functional, Mus musculus; method in brief: as §1
[9] = test system: P388; assay: Compound was evaluated in vivo for antitumor activity after intraperitoneal administration against P388 (1313) for tumor free survivors at an optimal dose of 1 mg/kg/injection on day 60; format: functional, Mus musculus
[10] = test system: P388; assay: Compound was evaluated in vivo for antitumor activity after intraperitoneal administration against P388 (1313) for change in body weight at an optimal dose of 0.4 mg/kg/injection; format: functional, Mus musculus
[11] = test system: L1210; assay: Compound was evaluated in vivo for antitumor activity after intraperitoneal administration against L1210(935) for total dose at an optimal dose of 0.125 mg/kg/injection at 1,4,7,11day schedule.; format: functional, Mus musculus; method in brief: as §1
[12] = test system: P388; assay: Compound was evaluated in vivo for antitumor activity after intraperitoneal administration against P388/L-PAM(14) for mortality range at an optimal dose of 0.5 mg/kg/injection at 1,4,7,11 day schedule.; format: functional, Mus musculus
[13] = test system: P388; assay: Compound was evaluated in vivo for antitumor activity after intraperitoneal administration against P388/L-PAM(14) for mortality range at an optimal dose of 0.1 mg/kg/injection at 1,2,3,4 day schedule.; format: functional, Mus musculus
[14] = test system: P388; assay: Compound was evaluated in vivo for antitumor activity after intraperitoneal administration against P388 (1313) for median day of death at an optimal dose of 0.2 mg/kg/injection; format: functional, Mus musculus
[15] = test system: P388; assay: Compound was evaluated in vivo for antitumor activity after intraperitoneal administration against P388/L-PAM(14) for median day of death at an optimal dose of 0.5 mg/kg/injection at 1,4,7,11 day schedule.; format: functional, Mus musculus
[16] = test system: M5076; assay: Compound was evaluated in vivo for antitumor activity against M5076 after injecting the compound intravenously for percent T/C; format: functional, Mus musculus
[17] = Compound was evaluated in vivo for antitumor activity against mammary adenocarcinoma 16/C after injecting the compound intravenously for median tumor burden; format: functional, Mus musculus; method in brief: as §2
[18] = test system: P388; assay: Compound was evaluated in vivo for antitumor activity after intraperitoneal administration against P388 (1303) for total dose at an optimal dose of 0.75 mg/kg/injection; format: functional, Mus musculus
[19] = test system: P388; assay: Compound was evaluated in vivo for antitumor activity after intraperitoneal administration against P388 (1313) for total dose at an optimal dose of 0.5 mg/kg/injection; format: functional, Mus musculus
[20] = Compound was evaluated in vivo for antitumor activity against mammary adenocarcinoma 16/C after injecting the compound intravenously for toxicity related death.; format: functional, Mus musculus; method in brief: as §2
[21] = test system: P388; assay: Compound was evaluated in vivo for antitumor activity after intraperitoneal administration against P388/L-PAM(14) for total dose at an optimal dose of 0.1 mg/kg/injection at 1,2,3,4 day schedule.; format: functional, Mus musculus
[22] = test system: P388; assay: Compound was evaluated in vivo for antitumor activity after intraperitoneal administration against P388 (1313) for % increase in life span at an optimal dose of 0.2 mg/kg/injection; format: functional; conditions: Mus musculus, P388, ip
[23] = test system: L1210; assay: Compound was evaluated in vivo for antitumor activity after intraperitoneal administration against L1210(935)for change in body weight at an optimal dose of 0.5 mg/kg/injection at 1,4,7,11day schedule.; format: functional, Mus musculus; method in brief: as §1
[24] = test system: P388; assay: Compound was evaluated in vivo for antitumor activity after intraperitoneal administration against P388/L-PAM(12) for % increase in life span at an optimal dose of 0.75 mg/kg/injection; format: functional; conditions: Mus musculus, P388, ip
[25] = test system: L1210; assay: Compound was evaluated in vivo for antitumor activity after intraperitoneal administration against L1210(935) for median day of death at an optimal dose of 0.2 mg/kg/injection at 1-4 day schedule.; format: functional, Mus musculus; method in brief: as §1
[26] = test system: P388; assay: Compound was evaluated in vivo for antitumor activity after intraperitoneal administration against P388/L-PAM(14) for mortality range at an optimal dose of 0.5 mg/kg/injection at one day schedule.; format: functional, Mus musculus
[27] = test system: P388; assay: Compound was evaluated in vivo for antitumor activity after intraperitoneal administration against P388 (1313) for tumor free survivors at an optimal dose of 0.4 mg/kg/injection; format: functional, Mus musculus
[28] = test system: L1210; assay: Compound was evaluated in vivo for antitumor activity after intraperitoneal administration against L1210(935) for tumor free survivors at an optimal dose of 0.5 mg/kg/injection at 1,4,7,11 day schedule.; format: functional, Mus musculus; method in brief: as §1
[29] = test system: P388; assay: Compound was evaluated in vivo for antitumor activity after intraperitoneal administration against P388 (1303) for % increase in life span at an optimal dose of 0.75 mg/kg/injection; format: functional; conditions: Mus musculus, P388, ip
[30] = test system: P388; assay: Compound was evaluated in vivo for antitumor activity after intraperitoneal administration against P388/L-PAM(14) for % increase in life span at an optimal dose of 0.1 mg/kg/injection at 1,2,3,4 day schedule.; format: functional; conditions: Mus musculus, P388, ip
[31] = Compound was evaluated in vivo for antitumor activity against Glasgow osteogenic sarcoma after injecting the compound intravenously for change in body weight.; format: functional, Mus musculus; method in brief: as §3

## CN(C)CCCNc1ncnc2c1C(=O)C(N1CC1)=C(N1CC1)C2=O
[1]
  Total dose: 1 mg/kg
[2]
  T/C: 81%
[3]
  Median day of death: 14
[4]
  ILS at 0.25 mg/kg: 58%
[5]
  Change in body weight: 0.9 g mouse-1 and 0.8 g mouse-1
[6]
  Median day of death: 15.5
[7]
  Total dose: 1.08 mg/kg
[8]
  Mortality: 20 days
[9]
  Survivors: 0
[10]
  Change in body weight: -0.9 g mouse-1
[11]
  Total dose: 0.5 mg/kg
[12]
  Mortality: 32 days
[13]
  Mortality: 21 days
[14]
  Median day of death: 19.5
[15]
  Median day of death: 22.5
[16]
  T/C: 58%
[17]
  Tumor burden: 1265 mg
[18]
  Optimal dose: 0.75 mg/kg
[19]
  Optimal dose: 2 mg/kg
[20]
  Toxicity: 0
  Toxicity related death: 0
[21]
  Total dose: 0.4 mg/kg
[22]
  ILS at 0.2 mg/kg: 62%
[23]
  Change in body weight: 1.1 g mouse-1
[24]
  ILS at 0.75 mg/kg: 19%
[25]
  Median day of death: 14
[26]
  Mortality: 22 days
[27]
  Survivors: 1
[28]
  Survivors: 1
[29]
  ILS at 0.75 mg/kg: 68%
[30]
  ILS at 0.1 mg/kg: 0%
[31]
  Change in body weight: 0.6 g mouse-1
